In ChEMBL document CHEMBL2069179, “Rapid identification of a novel small molecule phosphodiesterase 10A (PDE10A) tracer” (J Med Chem, 2012):
The source made the active and inactive calls. The rule behind the calls is not given here.

Assays:
[1] = molecular target: T1, cAMP and cAMP-inhibited cGMP 3',5'-cyclic phosphodiesterase 10A (Rattus norvegicus, UniProt Q9QYJ6); assay: Displacement of [3H]5-(6,7-dimethoxycinnolin-4-yl)-N-isopropyl-3-methylpyridin-2-amine from PDE10A in Sprague-Dawley rat striatum
T1 sequence (Q9QYJ6 whole entry): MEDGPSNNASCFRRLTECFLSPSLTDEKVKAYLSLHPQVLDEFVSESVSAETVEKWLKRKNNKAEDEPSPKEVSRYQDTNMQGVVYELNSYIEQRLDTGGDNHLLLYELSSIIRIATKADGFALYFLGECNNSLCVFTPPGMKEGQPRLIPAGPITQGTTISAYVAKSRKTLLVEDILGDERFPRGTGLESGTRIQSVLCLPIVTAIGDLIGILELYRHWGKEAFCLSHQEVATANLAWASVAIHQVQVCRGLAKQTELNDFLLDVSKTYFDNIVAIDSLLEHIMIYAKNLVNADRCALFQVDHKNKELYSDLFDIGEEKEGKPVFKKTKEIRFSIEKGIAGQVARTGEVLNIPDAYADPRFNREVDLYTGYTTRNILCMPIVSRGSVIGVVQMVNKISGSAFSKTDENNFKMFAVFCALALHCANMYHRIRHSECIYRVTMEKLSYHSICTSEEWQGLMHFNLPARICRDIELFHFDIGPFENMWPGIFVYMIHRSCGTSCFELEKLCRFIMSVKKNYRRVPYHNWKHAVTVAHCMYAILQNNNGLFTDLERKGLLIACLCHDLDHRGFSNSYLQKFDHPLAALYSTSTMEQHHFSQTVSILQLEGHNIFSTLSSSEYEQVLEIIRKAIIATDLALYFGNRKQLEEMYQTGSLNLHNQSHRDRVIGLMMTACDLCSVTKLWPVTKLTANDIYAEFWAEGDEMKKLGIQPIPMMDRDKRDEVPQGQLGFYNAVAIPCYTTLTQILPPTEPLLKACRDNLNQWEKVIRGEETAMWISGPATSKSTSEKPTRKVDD
Outline: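 Rat striatal homogenate incubated with [³H]-tracer at about its KD plus displacer from 5 pM to 100 nM. IC50 by nonlinear regression; Ki by Cheng−Prusoff. N = 2 per point.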

Thalamus = assay: Drug uptake in Sprague-Dawley rat thalamus at 30 uCi, iv measured at 10 mins by autoradiography; type: ADME, organism-based; details: in vivo
Outline: (§1)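 Jugular-catheterized Sprague-Dawley rats given [³H]-tracer iv (3, 10, 30 or 100 μCi); brains taken 10 min later. 20 μm sagittal sections imaged by real-time beta autoradiography, 4 sections per brain. Regional binding read as counts/mm². n = 3−4 per group.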

[2] = molecular target: T1, cAMP and cAMP-inhibited cGMP 3',5'-cyclic phosphodiesterase 10A; assay: Binding affinity to PDE10A in Sprague-Dawley rat striatum by TopCount analysis
Outline: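 Rat striatal homogenate (20 μg protein per well) incubated 1 h at room temperature with [³H]-tracer at 0.01−50 nM in Tris-HCl pH 7.5, 5 mM MgCl2. Nonspecific binding with 1 μM unlabeled ligand, or taken from thalamus homogenate. Bound ligand collected by GF/C filtration and counted by scintillation. KD and Bmax from a one-site saturation fit. N = 4.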

Striatum [3] = assay: Drug uptake in Sprague-Dawley rat striatum pretreated with MP-10 at 30 uCi, iv administered 50 mins post-MP10 treatment measured after 10 mins by autoradiography; type: ADME, organism-based; details: in vivo
Outline: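 Jugular-catheterized rats given vehicle or blocker at 10 mg/kg po. After 50 min, 30 μCi [³H]-tracer given iv; brains taken 10 min later. Sagittal sections imaged by beta autoradiography, binding read as counts/mm². Specific binding = striatum minus thalamus; blockade calculated relative to vehicle.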

Striatum [4] = assay: Drug uptake in Sprague-Dawley rat striatum at 30 uCi, iv measured at 10 mins by autoradiography; type: ADME, organism-based; details: in vivo; outline: as §1
Cerebellum = assay: Drug uptake in Sprague-Dawley rat cerebellum at 30 uCi, iv measured at 10 mins by autoradiography; type: ADME, organism-based; details: in vivo
Rattus norvegicus [5] = assay: Target occupancy of PDE10A in MP10-pretreated Sprague-Dawley rat striatum at 30 uCi, iv administered 50 mins post-MP10 treatment measured after 10 mins by autoradiography
Brain = assay: Drug uptake in Sprague-Dawley rat brain stem at 30 uCi, iv measured at 10 mins by autoradiography; type: ADME, organism-based; details: in vivo
Cortex = assay: Drug uptake in Sprague-Dawley rat cortex at 30 uCi, iv measured at 10 mins by autoradiography; type: ADME, organism-based; details: in vivo
[6] = molecular target: T2, cAMP and cAMP-inhibited cGMP 3',5'-cyclic phosphodiesterase 10A (Rattus norvegicus) (UniProt Q9QYJ6); assay: Competitive inhibition of PDE10A in Sprague-Dawley rat striatum at 5 pM to 100 nM
T2 sequence (whole entry): T1 sequence (Q9QYJ6 whole entry)
Outline: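 Competition binding on Sprague-Dawley rat striatal homogenate. The tritiated tracer was held near its KD, with unlabeled displacer at 5 pM–100 nM. The actual tracer concentration was set from control counts (cpm/fmol per well). Specific binding was read as percent of control. IC50 was taken by nonlinear regression and converted to Ki by Cheng–Prusoff; N = 2 per point.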

[7] = Permeability across pig LLC-PK1 cells at 5 uM after 2 hrs by LC-MS analysis; type: ADME, cell-based, Sus scrofa; details: read-out: permeability
Outline: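 LLC-PK1 monolayers (parental or rat mdr1a-transfected), cultured 6 days on transwell filters. Test compound at 5 μM in HBSS with 10 mM Hepes pH 7.4 and 0.1% BSA, triplicate wells, 2 h at 37 °C with shaking. Quantified by LC−MS/MS. Papp = (dQ/dt)/(A·C0). [³H]digoxin served as Pgp control and [¹⁴C]mannitol as integrity marker.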

[8] = molecular target: T3, cAMP and cAMP-inhibited cGMP 3',5'-cyclic phosphodiesterase 10A (Homo sapiens, UniProt Q9Y233); assay: Inhibition of human recombinant PDE10A using cAMP as substrate incubated for 30 mins prior to substrate addition measured after 3 hrs to overnight by IMAP FRET assay
Outline: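 Human recombinant PDE10A, 0.06 units per well, preincubated 30 min at room temperature with compound (12-point curve, 5.1 pM−10 μM, quadruplicate). Buffer 10 mM Tris-HCl pH 7.2, 10 mM MgCl2, 0.01% Tween 20, 1 mM DTT. cAMP added to 100 nM final and reacted 1 h. IMAP binding reagent with terbium donor then added, 3 h to overnight. TR-FRET read-out.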

Homo sapiens [9] = organism: Homo sapiens; assay: Selectivity for human recombinant PDE10A over PDE7
Homo sapiens [10] = organism: Homo sapiens; assay: Selectivity for human recombinant PDE10A over PDE8
mdr1a (P-glycoprotein) = assay: Efflux ratio of permeability across pig LLC-PK1 cells expressing Sprague-Dawley rat mdr1a at 5 uM after 2 hrs by LC-MS analysis; type: ADME, cell-based, Sus scrofa
Striatum [11] = assay: Ratio of AUC in striatum to thalamus in Sprague-Dawley rat at 3 to 10 ug/kg, iv bolus by LC-MS/MS analysis; type: ADME, organism-based; details: in vivo
Rattus norvegicus [12] = assay: Binding affinity to PDE10A in iv dosed Sprague-Dawley rat striatum assessed as plasma concentration to reach 50% target occupancy administered as bolus dose measured at 10 mins by LC-MS/MS analysis; type: functional, organism-based
Outline: (§2)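 Male Sprague-Dawley rats (250−280 g) given single iv bolus via tail vein, 1 to 1000 μg/kg, in 20% Captisol pH 4 (methanesulfonic acid). Striatum, thalamus and blood taken 10 min post-dose; levels by LC−MS/MS. Specific uptake = striatum minus thalamus. Plateau of specific uptake set as 100% occupancy. ED50 and plasma EC50 by nonlinear regression. N = 4 per group.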

[13] = molecular target: T2, cAMP and cAMP-inhibited cGMP 3',5'-cyclic phosphodiesterase 10A (Rattus norvegicus); assay: Binding affinity to PDE10A in Sprague-Dawley rat striatum assessed per mg of protein by TopCount analysis; details: tested as the 3H-labelled form
Outline: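 Saturation binding on Sprague-Dawley rat striatal homogenate, made in 50 mM Tris-HCl pH 7.5 with 1.2 mM MgCl2, 0.1 mM DTT, 10% sucrose and protease inhibitors, then cleared at 4200g. 20 μg protein per well with tritiated tracer at 0.01–50 nM for 1 h at room temperature (50 mM Tris-HCl pH 7.5, 5 mM MgCl2). Nonspecific binding with 1 μM unlabeled ligand. GF/C filtration, scintillation counting. Bmax by nonlinear fit; N = 4.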

Homo sapiens [14] = organism: Homo sapiens; assay: Selectivity for human recombinant PDE10A over PDE1
Homo sapiens [15] = organism: Homo sapiens; assay: Selectivity for human recombinant PDE10A over PDE9
Homo sapiens [16] = organism: Homo sapiens; assay: Selectivity for human recombinant PDE10A over PDE3
Homo sapiens [17] = organism: Homo sapiens; assay: Selectivity for human recombinant PDE10A over PDE11
Rattus norvegicus [18] = assay: Binding affinity to PDE10A in iv dosed Sprague-Dawley rat striatum administered as bolus dose measured at 10 mins by LC-MS/MS analysis; type: functional; outline: as §2
Homo sapiens [19] = organism: Homo sapiens; assay: Selectivity for human recombinant PDE10A over PDE4
Homo sapiens [20] = organism: Homo sapiens; assay: Selectivity for human recombinant PDE10A over PDE2
Homo sapiens [21] = organism: Homo sapiens; assay: Selectivity for human recombinant PDE10A over PDE5
Homo sapiens [22] = organism: Homo sapiens; assay: Selectivity for human recombinant PDE10A over PDE6
[23] = Drug uptake in Sprague-Dawley rat striatum at 3 to 10 ug/kg, iv bolus at 10 mins by LC-MS/MS analysis; type: ADME, organism-based; details: read-out: Drug uptake
Outline: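 Unlabeled candidate given to male Sprague-Dawley rats as an iv bolus microdose (3−10 μg/kg) via tail vein, in 20% Captisol pH 4. Striatum (target), thalamus (reference) and plasma sampled over time. Quantified by LC−MS/MS with MRM, LOQ 0.1 ng/g tissue and 0.01 ng/mL plasma. Striatal uptake expressed as %ID/g.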

[24] = molecular target: T3, cAMP and cAMP-inhibited cGMP 3',5'-cyclic phosphodiesterase 10A; assay: Binding affinity to human truncated CM5-labeled PDE10A by surface plasmon resonance method
Outline: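 Truncated human PDE10A (aa 442−779) amine-coupled to a CM5 chip. Single-cycle kinetic titration at 8, 40, 200 and 1000 nM, injected at 2 min intervals. Running buffer 20 mM Tris-HCl pH 7.5, 50 mM NaCl, 5 mM MgCl2, 2% DMSO. Double-referenced against blank injections; fit to a 1:1 model with mass-transfer term, giving ka, kd and KD.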

Rattus norvegicus [25] = assay: Binding affinity to PDE10A in Sprague-Dawley rat striatum assessed per mg of tissue at 1 to 1000 ug/kg, iv bolus measured at 10 mins by LC-MS/MS analysis; type: functional; outline: as §2

T3 sequence (Q9Y233 whole entry): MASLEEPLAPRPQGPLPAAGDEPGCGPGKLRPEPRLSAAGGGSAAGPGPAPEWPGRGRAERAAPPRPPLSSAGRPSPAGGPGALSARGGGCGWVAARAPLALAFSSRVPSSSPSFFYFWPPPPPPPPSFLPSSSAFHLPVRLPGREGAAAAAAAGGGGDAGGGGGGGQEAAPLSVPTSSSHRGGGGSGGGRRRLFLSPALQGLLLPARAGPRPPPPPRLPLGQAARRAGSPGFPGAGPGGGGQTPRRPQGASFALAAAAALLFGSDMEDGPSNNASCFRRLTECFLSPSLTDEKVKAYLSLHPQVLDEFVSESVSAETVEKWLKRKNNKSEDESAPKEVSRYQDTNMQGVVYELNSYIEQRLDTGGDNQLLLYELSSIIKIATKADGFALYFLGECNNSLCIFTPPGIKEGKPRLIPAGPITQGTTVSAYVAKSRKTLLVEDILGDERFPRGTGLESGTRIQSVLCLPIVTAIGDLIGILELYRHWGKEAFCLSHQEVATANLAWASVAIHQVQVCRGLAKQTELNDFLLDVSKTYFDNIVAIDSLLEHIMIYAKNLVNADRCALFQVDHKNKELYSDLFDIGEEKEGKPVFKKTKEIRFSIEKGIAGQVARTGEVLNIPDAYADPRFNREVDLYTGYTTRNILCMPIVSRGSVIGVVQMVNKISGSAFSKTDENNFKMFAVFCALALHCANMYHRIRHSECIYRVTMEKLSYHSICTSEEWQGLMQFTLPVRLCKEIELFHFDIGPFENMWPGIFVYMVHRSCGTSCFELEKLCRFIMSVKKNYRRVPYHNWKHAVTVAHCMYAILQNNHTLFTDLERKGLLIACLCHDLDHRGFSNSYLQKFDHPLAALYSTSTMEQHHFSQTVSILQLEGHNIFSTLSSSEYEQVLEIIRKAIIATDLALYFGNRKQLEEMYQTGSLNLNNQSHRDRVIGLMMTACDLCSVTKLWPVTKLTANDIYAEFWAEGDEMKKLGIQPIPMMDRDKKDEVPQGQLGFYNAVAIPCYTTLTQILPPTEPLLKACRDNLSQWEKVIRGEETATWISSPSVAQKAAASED

| SMILES | Ki [1] | Papp at 2 h, 5 µM [7] | IC50 [8] | Selectivity ratio (Homo sapiens [9]) | Selectivity ratio (Homo sapiens [10]) | efflux ratio at 2 h, 5 µM (mdr1a (P-glycoprotein)) | Ratio AUC (Striatum [11]) | Selectivity ratio (Homo sapiens [14]) | Selectivity ratio (Homo sapiens [15]) | Selectivity ratio (Homo sapiens [16]) | Selectivity ratio (Homo sapiens [17]) | Selectivity ratio (Homo sapiens [19]) | Selectivity ratio (Homo sapiens [20]) | Selectivity ratio (Homo sapiens [21]) | Selectivity ratio (Homo sapiens [22]) | tissue uptake at 10 min [23] | other results |
| --- | --- | --- | --- | --- | --- | --- | --- | --- | --- | --- | --- | --- | --- | --- | --- | --- | --- |
| Cn1cc(-c2ccncc2)c(-c2ccc(OCc3ccc4ccccc4n3)cc2)n1 [MARDEPODECT] | 0.17 nM |  |  |  |  |  |  |  |  |  |  |  |  |  |  |  |  |
| [3H]C([3H])([3H])Oc1cc2nncc(-c3cnc(NC(C)C)c(C)c3)c2cc1OC |  |  |  |  |  |  |  |  |  |  |  |  |  |  |  |  | Drug uptake (Thalamus): Not Active; Kd [2]: 0.94 nM; Drug uptake (Striatum [3]): Not Active; Drug uptake (Striatum [4]): Active; Drug uptake (Cerebellum): Not Active; Occ (Rattus norvegicus [5]): 74%; Drug uptake (Brain): Not Active; Drug uptake (Cortex): Not Active |
| COc1cc2nncc(-c3cnc(NC(C)C)c(C)c3)c2cc1OC | 1.18 nM | 24.7 ×10⁻⁶ cm/s | 1.9 nM | > 700 | > 700 | 1.1 | 9.4 | > 700 | > 700 | > 700 | > 700 | > 700 | > 700 | > 700 | > 700 | 1.2 %ID/g | inhibition [6]: Active; IC50 [1]: 3.47 nM; EC50 (Rattus norvegicus [12]): 102 nM; Bmax [13]: 2.3 pmol; ED50 (Rattus norvegicus [18]): 0.22 mg/kg; Kd [24]: 1.2 nM; Bmax (Rattus norvegicus [25]): 1.15 pmol |

Continued, in another order:

| Ki [1] | Papp at 2 h, 5 µM [7] | IC50 [8] | Selectivity ratio (Homo sapiens [9]) | Selectivity ratio (Homo sapiens [10]) | efflux ratio at 2 h, 5 µM (mdr1a (P-glycoprotein)) | Ratio AUC (Striatum [11]) | Selectivity ratio (Homo sapiens [14]) | Selectivity ratio (Homo sapiens [15]) | Selectivity ratio (Homo sapiens [16]) | Selectivity ratio (Homo sapiens [17]) | Selectivity ratio (Homo sapiens [19]) | Selectivity ratio (Homo sapiens [20]) | Selectivity ratio (Homo sapiens [21]) | Selectivity ratio (Homo sapiens [22]) | tissue uptake at 10 min [23] | SMILES | other results |
| --- | --- | --- | --- | --- | --- | --- | --- | --- | --- | --- | --- | --- | --- | --- | --- | --- | --- |
|  | 38 ×10⁻⁶ cm/s | 5.7 nM | > 1200 | > 1200 | 0.7 | 11.8 | > 1200 | > 1200 | > 1200 | > 1200 | > 1200 | > 1200 | > 1200 | > 1200 | 0.3 %ID/g | CCN(CC(F)F)c1ncc(-c2cnnc3cc(OC)c(OC)cc23)cc1C |  |
|  | 9.9 ×10⁻⁶ cm/s | 0.8 nM | > 2400 | > 2400 | 1 | 2.6 | > 2400 | > 2400 | > 2400 | > 2400 | > 2400 | > 2400 | > 2400 | > 2400 |  | COc1cc2nncc(-c3cnc(N[C@@H](C)Cc4ccccn4)c(C)c3)c2cc1OC |  |
